“And” between values parts separate entries of the source, which are not always exact repeats. Equal values may be shown once.
Tested on: Plasmodium yoelii
Experiment: NOVARTIS: Antimalarial liver stage activity measured as reduction in Plasmodium yoelii schizont area in HepG2-A16-CD81 cells by immuno-fluorescence, and median schizont size at 10uM compound concentration
Format: functional, organism-based
Method in brief: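 Host and parasite nuclei stained with Hoechst 33342, parasites with αPyHSP70 antibody; 25 images per well by high-content imaging; median parasite (schizont) area measured by automated image analysis, ~50 schizonts per experiment, two or more independent experiments.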

[1] = Plasmodium yoelii, HepG2-A16-CD81

| SMILES | IC50 [1] | Schizont size | IC50 (hepg2-a16-cd81) |
| --- | --- | --- | --- |
| NC(Cc1ccccc1)C(=O)N1CCn2c(nc(-c3ccccc3)c2Nc2ccc3c(c2)OCO3)C1 (configuration not stated) | 0.00185 µM | – | – |
| C=CC[n+]1c(C=C2C=CN(C)C=C2)sc2ccccc21.[I-] | 0.0132 µM | 26.72 um | – |
| COc1ccc(C2CC3=NC(C)=C(C(=O)OC(C)C)C(c4ccccc4OC)C3=C(O)C2)cc1OC (configuration not stated) | > 10 µM | 182.03 um | – |
| CC1(C)C2CCC(C2)C1(C)NC(=S)NN=Cc1ccccn1 (configuration not stated) | 0.0174 µM | 28.29 um | – |
| CCN1C(C)=C(C)S/C1=C\c1ccc2cc(C)ccc2[n+]1C | 0.0113 µM | 14.93 um | – |
| COc1cccc(NC(=O)c2ccc(NCCCN3CC(C)CC(C)C3)c([N+](=O)[O-])c2)c1 (configuration not stated) | 0.437 µM | 87.57 um | – |
| CCOC(=O)C1=C(C)NC2=C(C(=O)C(C(=O)OCC)C(c3ccccc3OC)C2)C1c1cc(OC)c(OC)c(OC)c1 (configuration not stated) | 0.509 µM | 103.54 um | – |
| Nc1cccc(C(=O)Nc2ccc(Oc3cccc(Oc4ccc(NC(=O)c5cccc(N)c5)cc4)c3)cc2)c1 | 1.77 µM | 90.81 um | – |
| O=[N+]([O-])c1cccc(C(Nc2nccs2)c2ccc3cccnc3c2O)c1 (configuration not stated) | 0.358 µM | 43.42 um | – |
| CC1(C)N=C(N)N=C(N)N1c1ccccc1.Cl | 0.1 µM | 37.05 um | – |
| Fc1ccc(Nc2nc(NCc3ccccc3)c3ccccc3n2)cc1 | 3.79 µM | 154.58 um | – |
| c1ccc(Nc2ccnc(Nc3ccccc3)n2)cc1 | 1.48 µM | 92.37 um | – |
| O=C(c1cc2nc(-c3ccccc3)cc(C(F)(F)F)n2n1)N1CCN(Cc2ccccc2)CC1 | > 10 µM | 148.94 um | – |
| CCOC(=O)c1cnc2c3c(ccc2c1O)CCCC3 | 0.0108 µM | 26.2 um | – |
| [I-].c1ccc(CSc2scnc2[P+](c2ccccc2)(c2ccccc2)c2ccccc2)cc1 | 0.0685 µM | 21.61 um | – |
| COc1ccc(C2Sc3ccccc3N=C3C2=C(O)c2ccccc23)cc1 (configuration not stated) | 0.706 µM | 39.14 um | – |
| Oc1cccc2ccc[n+](CC(O)Cn3c4ccccc4c4ccccc43)c12.[Cl-] (configuration not stated) | 0.311 µM | 49.37 um | – |
| O=C(Cc1cccs1)N1CCN(c2ccccn2)CC1 | > 10 µM | 189.55 um | – |
| Cc1cccc(NC(=S)NC2CC3CCCC(C2)N3CCc2ccccc2)c1 (configuration not stated) | 0.277 µM | 67.74 um | – |
| Cn1cnnc1SCC(=O)Nc1ccccc1C(F)(F)F | > 10 µM | 204.16 um | – |
| Cc1ccc(-c2nn3c(O)c4c(nc3c2C)CCCC4)cc1 | 0.0113 µM | 28.7 um | – |
| [Cl-].c1ccc(Cc2cc[n+](Cc3ccccc3)cc2)cc1 | 4.52 µM | 127.34 um | – |
| COc1ccc(Nc2nc(NCc3ccccc3)c3ccccc3n2)cc1 | 0.305 µM | 29.96 um | – |
| O=C(c1cnsn1)N1CCCC(COc2cccc(CN3CCC(Cc4ccccc4)CC3)c2)C1 (configuration not stated) | 0.609 µM | 69.41 um | – |
| Cc1cccc(-c2cc3nc(C)c(C)c(O)n3n2)c1 | 1.1 µM | 67.43 um | – |
| CCc1c(C)c(C#N)c2nc3ccccc3n2c1NCc1ccccc1 | > 9.6 µM | 126.09 um | – |
| COc1cccc(C(=O)NC(c2ccccc2OC)c2cc(Cl)c3cccnc3c2O)c1 (configuration not stated) | 0.544 µM | 20.25 um | – |

| SMILES | IC50 [1] | Schizont size | IC50 (hepg2-a16-cd81) |
| --- | --- | --- | --- |
| CCCCNC(=O)C(CC)Sc1nnc(-c2ccc(C)cc2)c(-c2ccc(C)cc2)n1 (configuration not stated) | 0.291 µM | 31 um | – |
| Cc1oc2c(c1C(=O)NCC1CCCO1)C(=O)c1ccccc1C2=O (configuration not stated) | 0.189 µM | 21.4 um | – |
| c1ccc(OCCOc2ccc(Nc3ccnc4cc5ccccc5cc34)cc2)cc1 | 0.0675 µM | 18.06 um | – |
| Cc1c(Cl)cccc1N1C(=O)C2C3c4ccccc4C(c4ccccc43)C2C1=O (configuration not stated) | > 10 µM | 158.75 um | – |
| CC(=O)N(C1=C(N2CCOCC2)C(=O)c2ccccc2C1=O)c1cccc(Cl)c1 | 0.744 µM | 43.73 um | – |
| O=C(Cc1ccccc1)NC(c1ccc(Cl)cc1)c1ccc2cccnc2c1O (configuration not stated) | 0.19 µM | 17.33 um | – |
| Cc1ccc(S(=O)(=O)Nc2nc3n(n2)C(c2ccccc2)C=C(c2ccccc2)N3)cc1 (configuration not stated) | > 10 µM | 198.42 um | – |
| CC(c1nc2ccc(Cl)cc2c(=O)n1C)N1CCN(S(=O)(=O)c2cccc3ccccc23)CC1 (configuration not stated) | 0.0223 µM | – | – |
| CC(C)NC(=O)c1cc(NC(=O)c2cccs2)ccc1N1CCc2ccccc2C1 | 0.0748 µM | 26.93 um | – |
| CC[n+]1c(C=C2C=C(C)OC(C)=C2)sc2ccccc21.[Cl-] | 0.245 µM | 25.36 um | – |
| CCOC(=O)c1ccc(OCC2c3cc(OC)c(OC)cc3CCN2C(=O)c2ccc([N+](=O)[O-])cc2)cc1 (configuration not stated) | > 10 µM | 226.39 um | – |
| Fc1ccc(-c2cn3c([n+]2-c2ccccc2)SCC3)cc1.[Br-] | > 4.3 µM | 131.2 um | – |
| COc1ccc2[nH]c3ccccc3c(=O)c2c1 | 0.135 µM | 30.27 um | – |
| COC(=O)c1cc(NC(=S)NC(=O)c2c(OC)cccc2OC)cc(C(=O)OC)c1 | > 10 µM | 216.06 um | – |
| CCN(CC)CCCNc1nc2cc(OC)c(OC)cc2c2nc(-c3ccccc3)nn12 | 0.327 µM | 52.61 um | – |
| CCOC(=O)c1cnc2ccc(OC)cc2c1O | – | 30.16 um and 29.96 um | 0.135 µM and 0.293 µM |
| CC1(C)N=C(N)N=C(N)N1c1ccc(Cl)cc1.Cl [CHLORCYCLOGUANIL HYDROCHLORIDE] | 0.00256 µM | 33.09 um | – |
| Cc1cc(C)nc(NC(=N)Nc2cccc(O)c2)n1 | 0.152 µM | 88.2 um | – |
| CCCCCCCC[n+]1c(C)n(C)c2cc(Cl)c(Cl)cc21.[I-] | 0.419 µM | 40.39 um | – |
| COC(=O)C1=CNC=C(C(=O)OC)C1c1cc(OC)c(OC)c(OC)c1 | > 10 µM | 216.47 um | – |
| Cc1nc2ccc(NC(=O)C3CC3)cc2c(=O)n1Cc1ccc(Cl)cc1 | > 10 µM | – | – |
| c1ccc(-c2ccc(-c3ccccn3)nc2)nc1 | 0.0394 µM | 22.34 um | – |
| CCCCc1c(CCC)c(=N)c2ccccc2n1C.I | 0.244 µM | 58.14 um | – |
| Cn1ncnc2c(=O)n(C)c(=O)nc1-2 | 0.103 µM | 12.53 um | – |
| Cc1ccc(Nc2nc(NCc3ccccc3)c3ccccc3n2)cc1 | 0.278 µM | 31.73 um | – |
| COC(OC)C(C)=NNC(N)=S | 0.00493 µM | 78.8 um | – |
| Cc1nc2c(C)cccc2c(O)c1CC=C(Cl)Cl | 0.169 µM | 31.21 um | – |

| SMILES | IC50 [1] | Schizont size | IC50 (hepg2-a16-cd81) |
| --- | --- | --- | --- |
| O=C1CC(c2ccccc2)CC2=C1C(c1ccccc1[N+](=O)[O-])Nc1ccccc1N2 (configuration not stated) | > 10 µM | 201.65 um | – |
| Cc1ccc(-c2cc3nc4c(c(O)n3n2)CCCC4)cc1 | 0.0753 µM | 26.41 um | – |
| Cc1ccccc1N=Nc1ccc(NC(=O)c2ccco2)c(C)c1 | 0.299 µM | 51.87 um | – |
| CN(Cc1ccccc1)C(=O)CSc1nc(NCc2ccccc2)c2ccccc2n1 | 0.00713 µM | 67.84 um | – |
| CCOC(=O)c1cnc2ccc(C(C)C)cc2c1O | 0.352 µM | 31.42 um | – |
| CCCCN(CC)CCNC(=O)C1c2ccccc2C(=O)N(Cc2ccc(F)cc2)C1c1ccc(OC)cc1 (configuration not stated) | 0.0891 µM | 63.36 um | – |
| O=C1C(Nc2ccc(O)cc2)=CC(=NS(=O)(=O)c2cccs2)c2ccccc21 | 0.0856 µM | 12.53 um | – |
| Cc1ccc(N2C(N)=NC(N)=NC2(C)C)cc1.Cl | 0.01 µM | 35.07 um | – |
| CC[n+]1c(/C=C/N(C)c2ccccc2)n(-c2ccccc2)c2ccc(-c3nc4ccccc4s3)cc21 | 0.014 µM | 20.14 um | – |
| O=C(O)c1c[nH]c2cc(N3CCCCCC3)c(F)cc2c1=O | > 10 µM | 224.51 um | – |
| CCCCc1c(C)nc2c(OC)cccc2c1O | 0.561 µM | 42.59 um | – |
| Cc1ccc(OCC(=O)Nc2cccc(-c3nc4ncccc4o3)c2)cc1C | > 10 µM | 160.01 um | – |
| CCOc1ccc(Nc2cc(=O)oc3ccccc23)cc1 | 0.502 µM | 43.94 um | – |
| COc1cccc(Nc2nc(NCCO)c3ccccc3n2)c1.Cl | 0.0623 µM | 54.9 um | – |
| CN(C)CCCN(Cc1cc2cc3c(cc2[nH]c1=O)OCO3)C(=S)Nc1cccc(Cl)c1 | 0.818 µM | 60.22 um | – |
| Oc1cccc(Nc2nc(NCC3CCCO3)c3ccccc3n2)c1 (configuration not stated) | 1.04 µM | 74.32 um | – |
| CCOc1ccc2ncc(S(=O)(=O)c3ccc(OC)cc3)c(N3CCN(C)CC3)c2c1 | 0.0107 µM | 63.67 um | – |
| Cc1cccc(C(=O)NCc2nnc(S)n2-c2cccc(C(F)(F)F)c2)c1 | > 10 µM | 210.73 um | – |
| CCCCNC(=O)C1CCC(CN(Cc2c(Cl)cccc2Cl)S(=O)(=O)c2ccc(Br)cc2)CC1 (configuration not stated) | 0.124 µM | 29.64 um | – |
| CCCCCCOc1ccc(C(C)=NNC2=NCCN2)cc1[N+](=O)[O-] | 0.784 µM | 60.96 um | – |
| Cc1ccc2[nH]c(C)c(Br)c(=O)c2c1 | 0.253 µM | 29.96 um | – |
| CCCN(CCC)[P+](CCC)(c1ccc([P+](CCC)(N(CCC)CCC)N(CCC)CCC)cc1)N(CCC)CCC | 0.28 µM | 28.29 um | – |
| N=c1c2c(n(Cc3ccc(Cl)cc3)c3c1CCC3)CCC2 | 0.0911 µM | 32.57 um | – |
| CCOC(=O)CN(N=O)C1=C(N2CC2)C(=O)c2ccccc2C1=O | 0.48 µM | 35.8 um | – |
| CCOC(=O)c1c(CSc2ccccc2)oc2cc(CN(C)C)c(O)c(Cl)c12 | 7.2 µM | 188.08 um | – |
| Cc1ccc(-c2cn3c([n+]2-c2ccccc2)SCC3)cc1.[Br-] | 1.09 µM | 62.52 um | – |

— ChEMBL document CHEMBL1789904, “Imaging of Plasmodium liver stages to drive next-generation antimalarial drug discovery” (Science, 2011)
